In ChEMBL document CHEMBL4706590, “Design and characterization of cereblon-mediated androgen receptor proteolysis-targeting chimeras” (Eur J Med Chem, 2020):
Activity calls are given as the source filed them. The rule behind the calls is not given here.

Assays:
[1] = target: T1, Protein cereblon/Androgen receptor (Homo sapiens, UniProt P10275+Q96SW2); test: Protac activity at CRBN/AR in human LNCaP cells assessed as AR degradation at 0.1 uM by western blotting analysis relative to control; format: cell-based
Method in brief: (§1)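 LNCaP (IMDM) or 22RV1 (RPMI 1640) cells with 10% FBS at 37 °C, 5% CO2, treated with DMSO vehicle as control. Cells lysed in RIPA buffer (50 mM Tris-HCl pH 7.5, 150 mM NaCl, 1% Triton X-100, 0.1% SDS, 0.5% deoxycholate, protease inhibitors). Protein quantified by Bradford assay. Immunoblotted for AR with tubulin as loading control, HRP chemiluminescence detection.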
Target sequence in this assay (P10275 whole entry, looked up): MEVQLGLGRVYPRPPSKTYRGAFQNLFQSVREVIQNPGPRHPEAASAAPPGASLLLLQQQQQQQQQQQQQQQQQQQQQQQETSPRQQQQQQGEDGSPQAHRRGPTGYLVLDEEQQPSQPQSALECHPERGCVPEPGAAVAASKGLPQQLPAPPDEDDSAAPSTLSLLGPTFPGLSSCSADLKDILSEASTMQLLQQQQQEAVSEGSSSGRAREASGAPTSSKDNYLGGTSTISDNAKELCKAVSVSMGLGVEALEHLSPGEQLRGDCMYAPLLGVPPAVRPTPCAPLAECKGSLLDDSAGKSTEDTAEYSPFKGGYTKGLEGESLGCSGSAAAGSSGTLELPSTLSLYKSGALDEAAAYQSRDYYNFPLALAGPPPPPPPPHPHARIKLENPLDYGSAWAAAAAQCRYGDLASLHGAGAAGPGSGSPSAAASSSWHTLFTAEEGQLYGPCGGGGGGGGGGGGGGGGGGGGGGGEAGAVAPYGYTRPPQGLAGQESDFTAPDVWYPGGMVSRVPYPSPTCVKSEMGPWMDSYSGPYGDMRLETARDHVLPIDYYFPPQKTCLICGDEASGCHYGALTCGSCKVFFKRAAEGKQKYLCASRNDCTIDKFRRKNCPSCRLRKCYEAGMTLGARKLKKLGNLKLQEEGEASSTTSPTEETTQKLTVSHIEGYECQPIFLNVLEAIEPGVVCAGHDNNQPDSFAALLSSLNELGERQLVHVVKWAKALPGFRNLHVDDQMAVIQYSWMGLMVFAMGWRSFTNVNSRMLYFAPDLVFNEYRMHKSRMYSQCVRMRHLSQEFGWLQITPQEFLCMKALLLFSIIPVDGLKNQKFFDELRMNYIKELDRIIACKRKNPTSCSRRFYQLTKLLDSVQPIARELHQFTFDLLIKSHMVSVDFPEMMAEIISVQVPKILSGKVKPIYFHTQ
Target sequence in this assay (Q96SW2 whole entry, looked up): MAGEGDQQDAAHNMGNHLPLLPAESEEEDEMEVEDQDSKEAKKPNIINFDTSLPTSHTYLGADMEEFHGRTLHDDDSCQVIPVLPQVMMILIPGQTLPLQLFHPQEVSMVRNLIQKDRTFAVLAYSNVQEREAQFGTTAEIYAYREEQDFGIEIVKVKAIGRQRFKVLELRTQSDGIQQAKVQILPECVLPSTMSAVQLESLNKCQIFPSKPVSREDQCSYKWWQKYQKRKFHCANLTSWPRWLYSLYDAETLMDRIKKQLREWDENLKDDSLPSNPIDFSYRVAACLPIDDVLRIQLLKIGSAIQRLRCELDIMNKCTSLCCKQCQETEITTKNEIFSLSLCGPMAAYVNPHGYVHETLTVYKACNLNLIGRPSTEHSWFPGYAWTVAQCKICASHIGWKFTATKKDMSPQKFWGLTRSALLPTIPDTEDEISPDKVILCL

[2] = target: T1, Protein cereblon/Androgen receptor; test: Protac activity at CRBN/AR in human LNCaP cells assessed as AR degradation at 1 uM by Western blotting analysis relative to control; format: cell-based; method in brief: as §1
Target sequence in this assay (P10275 whole entry, looked up): as the sequence (P10275 whole entry, looked up) above
Target sequence in this assay (Q96SW2 whole entry, looked up): as the sequence (Q96SW2 whole entry, looked up) above

[3] = target: T1, Protein cereblon/Androgen receptor; test: Protac activity at CRBN/AR in human LNCaP cells assessed as AR degradation at 10 uM by Western blotting analysis relative to control; format: cell-based; method in brief: as §1
Target sequence in this assay (P10275 whole entry, looked up): as the sequence (P10275 whole entry, looked up) above
Target sequence in this assay (Q96SW2 whole entry, looked up): as the sequence (Q96SW2 whole entry, looked up) above

LNCaP = test: Antiproliferative activity against human LNCaP cells assessed as reduction in cell viability after 6 days by CellTiter-Glo assay; format: functional; conditions: 144 h, time 6 day
Method in brief: (§2)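 LNCaP seeded at 1.5 × 10³ and VCaP at 4 × 10³ cells per well in 96-well plates. Cells grown in IMDM with 10% FBS and antibiotic-antimycotic at 37 °C, 5% CO2, with DMSO as vehicle. IC50 from nonlinear regression of log(inhibitor) versus response.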

VCaP [4] = test: Antiproliferative activity against human VCaP cells assessed as reduction in cell viability after 6 days by CellTiter-Glo assay; format: functional; conditions: 144 h, time 6 day; method in brief: as §2
[5] = Metabolic stability in mouse liver microsomes assessed as compound remaining at 1 uM after 30 mins in presence of NADPH-regenerating system; format: ADME, Microsome; conditions: read-out: Stabilty
Method in brief: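 Mouse liver microsomes at 0.5 mg protein/mL in 100 mM PBS, pH 7.4. Reaction started with NADPH-regenerating solution (1.3 mM NADP+, 3.3 mM glucose-6-phosphate, 0.4 U/mL G6PDH, 3.3 mM MgCl2). Incubated 30 min at 37 °C, stopped with ice-cold acetonitrile, centrifuged. Percent remaining reported as mean ± SD, n = 3.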

[6] = Tmax in ICR mouse at 5 mg/kg, ip by LC-MS/MS analysis; format: ADME, organism-based; conditions: in vivo
Method in brief: (§3)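 Male ICR mice, 7 weeks old. Single dose of 5 mg/kg IV or IP in 5% DMSO, 52% PEG400, 3% Tween 80 in water, or 30 mg/kg PO in 20% PEG400 and 3% Tween 80 in water. Retro-orbital blood sampled over time. Plasma protein-precipitated with acetonitrile (1:10) and analysed by LC-MS/MS. Parameters from noncompartmental analysis of mean data, n = 3.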

[7] = Tmax in ICR mouse at 30 mg/kg, po by LC-MS/MS analysis; format: ADME, organism-based; conditions: in vivo; method in brief: as §3
[8] = Cmax in ICR mouse at 5 mg/kg, ip by LC-MS/MS analysis; format: ADME, organism-based; parameters: route intraperitoneal, dose 5 mg/kg; conditions: in vivo; method in brief: as §3
[9] = Cmax in ICR mouse at 30 mg/kg, po by LC-MS/MS analysis; format: ADME, organism-based; parameters: route oral, dose 30 mg/kg; conditions: in vivo; method in brief: as §3
[10] = Half life in ICR mouse at 5 mg/kg, iv by LC-MS/MS analysis; format: ADME, organism-based; conditions: in vivo; method in brief: as §3
[11] = Half life in ICR mouse at 5 mg/kg, ip by LC-MS/MS analysis; format: ADME, organism-based; conditions: in vivo; method in brief: as §3
[12] = Half life in ICR mouse at 30 mg/kg, po by LC-MS/MS analysis; format: ADME, organism-based; conditions: in vivo; for t1/2: 30 mg/kg; method in brief: as §3
[13] = AUCt in ICR mouse at 5 mg/kg, iv by LC-MS/MS analysis; format: ADME, organism-based; parameters: dose 5 mg/kg; conditions: in vivo; method in brief: as §3
[14] = AUCt in ICR mouse at 5 mg/kg, ip by LC-MS/MS analysis; format: ADME, organism-based; parameters: dose 5 mg/kg; conditions: in vivo; method in brief: as §3
[15] = AUCt in ICR mouse at 30 mg/kg, po by LC-MS/MS analysis; format: ADME, organism-based; parameters: dose 30 mg/kg; conditions: in vivo; for AUC(0-t): ICR; method in brief: as §3
[16] = target: T1, Protein cereblon/Androgen receptor; test: Protac activity at CRBN/AR in human LNCaP cells assessed as AR degradation after 24 hrs by Western blotting analysis; format: cell-based; method in brief: as §1
Target sequence in this assay (P10275 whole entry): as the sequence (P10275 whole entry, looked up) above
Target sequence in this assay (Q96SW2 whole entry): as the sequence (Q96SW2 whole entry, looked up) above

[17] = target: T1, Protein cereblon/Androgen receptor; test: Protac activity at CRBN/AR in human LNCaP cells assessed as maximum degradation of AR by Western blotting analysis relative to control; format: cell-based; conditions: time 24.0 hrs; method in brief: as §1
Target sequence in this assay (P10275 whole entry, looked up): as the sequence (P10275 whole entry, looked up) above
Target sequence in this assay (Q96SW2 whole entry, looked up): as the sequence (Q96SW2 whole entry, looked up) above

[18] = target: T1, Protein cereblon/Androgen receptor; test: Protac activity at CRBN/AR in human 22RV1 cells assessed as maximum degradation of AR at 1 uM by Western blotting analysis relative to control; format: cell-based; method in brief: as §1
Target sequence in this assay (P10275 whole entry, looked up): as the sequence (P10275 whole entry, looked up) above
Target sequence in this assay (Q96SW2 whole entry, looked up): as the sequence (Q96SW2 whole entry, looked up) above

[19] = target: T1, Protein cereblon/Androgen receptor; test: Protac activity at CRBN/AR in human 22RV1 cells assessed as maximum degradation of AR-V7 splice variant at 10 uM by Western blotting analysis relative to control; format: cell-based; method in brief: as §1
Target sequence in this assay (P10275 whole entry, looked up): as the sequence (P10275 whole entry, looked up) above
Target sequence in this assay (Q96SW2 whole entry, looked up): as the sequence (Q96SW2 whole entry, looked up) above

[20] = target: T1, Protein cereblon/Androgen receptor; test: Protac activity at CRBN/AR in human LNCaP cells assessed as AR degradation at 1 uM pretreated with protease inhibitor bortezomib by Western blotting analysis; format: cell-based; method in brief: as §1
[21] = target: T1, Protein cereblon/Androgen receptor; test: Protac activity at CRBN/AR in human LNCaP cells assessed as AR degradation at 1 uM pretreated with neddylation inhibitor MLN4924 by Western blotting analysis; format: cell-based; method in brief: as §1
[22] = target: T1, Protein cereblon/Androgen receptor; test: Protac activity at CRBN/AR in human LNCaP cells assessed as AR degradation at 1 uM after 4 hrs by Western blotting analysis relative to control; format: cell-based; method in brief: as §1
VCaP [23] = test: Antitumor activity against human VCaP cells xenografted in SCID mouse assessed as reduction in tumor growth at 30 mg/kg, ip administered once daily for 10 days and measured every 1 to 3 days post treatment by caliper method; format: functional, organism-based; conditions: time 10.0 day
Method in brief: (§4)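 Male SCID mice (C.B-17/IcrCrj-scid) implanted subcutaneously in the right flank with 1.5×10⁷ VCaP cells mixed 1:1 with Matrigel. At about 130 mm³, mice dosed IP once daily for 10 days, vehicle 20% PEG400 + 3% Tween 80 in PBS. Tumours measured by caliper, volume = length × width² × 0.5. Body weight tracked alongside; Mann-Whitney U test, α = 0.01.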

[24] = Toxicity in SCID mouse xenografted with human VCaP cells assessed as loss of body weight at 30 mg/kg, ip administered once daily for 10 days and measured every 1 to 3 days post treatment; format: organism-based; conditions: in vivo, 240 h, time 10 day; method in brief: as §4
[25] = target: T1, Protein cereblon/Androgen receptor; test: Protac activity at CRBN/AR in human LNCaP cells assessed as AR degradation at 0.1 to 10 uM Western blotting analysis relative to control; format: cell-based; conditions: dose 0.1-10 µM; method in brief: as §1

Row | SMILES | Activity [1] [%] | Activity [2] [%] | Activity [3] [%] | CC50 (LNCaP) [nM] | CC50 (VCaP [4]) [nM] | remaining at 0.5 h, 1 µM [5] [%] | Tmax [6] [h] | Tmax ([7]; 30 mg/kg) [h] | Cmax [8] [ng/mL] | Cmax [9] [ng/mL] | half-life [10] [h] | t1/2 [11] [h] | t1/2 [12] [h] | AUC(0-t) [13] [ng·h/mL] | AUCt [14] [ng·h/mL] | AUCt [15] [ng·h/mL] | Tmax ([7]; ICR, read-out: Tmax) [h] | Cmax ([9]; ICR, read-out: Cmax) [ng/mL] | AUC(0-t) [15] [ng·h/mL] | further results
1 | CC1(C)[C@H](NC(=O)c2ccc(N3CCN(CCOC4CCN(C(=O)C5CN(c6ccc7nnn(C8CCC(=O)NC8=O)c(=O)c7c6)C5)CC4)CC3)cc2)C(C)(C)[C@H]1Oc1ccc(C#N)c(Cl)c1 (some centres undefined) | 82 | 86 | 90 | 762 | 57 | 92.6 | 1.67 | 0.7 | 2010 | 20 | 4.35 | 4.24 | 19.7 | 4490 | 7490 | 150 | – | – | – | –
2 | CC1(C)[C@H](NC(=O)c2ccc(N3CCN(C4CC5(CCN(C(=O)C6CCN(c7ccc8nnn(C9CCC(=O)NC9=O)c(=O)c8c7)CC6)CC5)C4)CC3)cc2)C(C)(C)[C@H]1Oc1ccc(C#N)c(Cl)c1 (some centres undefined) | 85 | 93 | 95 | 98 | 44 | 96 | 0.03 | – | 2780 | – | 8.28 | 4.41 | – | 20700 | 1720 | – | 4 | 110 | 530 | DC50 [16]: 12.5 nM; Activity [17]: 93%; Activity [18]: 85%; Activity [19]: 34%; Activity [20]: inactive; Activity [21]: inactive; Activity [22]: 80%; Activity (VCaP [23]): Active; Activity [24]: Non-Toxic
3 | CN1C(=O)CCC(n2nnc3ccc(N4CCC(C(=O)N5CCC6(CC5)CC(N5CCN(c7ccc(C(=O)N[C@H]8C(C)(C)[C@H](Oc9ccc(C#N)c(Cl)c9)C8(C)C)cc7)CC5)C6)CC4)cc3c2=O)C1=O (some centres undefined) | – | – | – | – | – | – | – | – | – | – | – | – | – | – | – | – | – | – | – | Activity [25]: inactive
4 | CC1(C)[C@H](NC(=O)c2ccc(N3CCN(CC4CCN(C(=O)C5CN(c6ccc7nnn(C8CCC(=O)NC8=O)c(=O)c7c6)C5)CC4)CC3)cc2)C(C)(C)[C@H]1Oc1ccc(C#N)c(Cl)c1 (some centres undefined) | 96 | 96 | 83 | 89 | 38 | 92.8 | 2 | 0.67 | 5540 | 50 | 4.48 | 4.82 | 26.7 | 24100 | 24200 | 440 | – | – | – | –
5 | CC1(C)[C@H](NC(=O)c2ccc(N3CCN(C4CC5(CCN(C(=O)CNc6ccc7nnn(C8CCC(=O)NC8=O)c(=O)c7c6)CC5)C4)CC3)cc2)C(C)(C)[C@H]1Oc1ccc(C#N)c(Cl)c1 (some centres undefined) | 61 | 77 | 39 | 208 | 54 | 85.5 | – | – | – | – | – | – | – | – | – | – | – | – | – | –
6 | CC1(C)[C@H](NC(=O)c2ccc(N3CCN(CCOC4CCN(c5ccc6nnn(C7CCC(=O)NC7=O)c(=O)c6c5)CC4)CC3)cc2)C(C)(C)[C@H]1Oc1ccc(C#N)c(Cl)c1 (some centres undefined) | 86 | 89 | 87 | 523 | 22 | 86.8 | 2 | – | 1780 | – | 4.68 | 4.51 | – | 14300 | 10700 | – | 2 | 280 | 2840 | half-life ([12]; ICR): 5.58 h
